One assay is filed under the species Bos taurus. Kind of assay: Ratio of Ka for cAMP to Ka for compound for bovine brain protein kinase in presence of 0.5 nmol [32P]ATP-gamma by liquid scintillation spectrometer.
For a further assay, the species on record is Oryctolagus cuniculus. Kind of assay: Activity of rabbit kidney PDE assessed as enzyme-mediated compound hydrolysis after 10 to 60 mins by colorimetric assay relative to cAMP. It is filed as tissue-based. A digest of the protocol:
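Rabbit kidney enzyme; 0.60 ml mix with 3.0 µmol cyclic nucleotide (5 mM), 3.0 µmol Tris HCl pH 7.5, 6 µmol MgCl2, 0.1–0.3 mg protein. Incubated usually 10–60 min, stopped by heating, bacterial alkaline phosphatase added, released phosphate read colorimetrically. Rate expressed relative to cAMP hydrolysis (nmol 5'-AMP per min).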

A short description of assay [1]: Inhibition of rabbit lung PDE assessed as inhibition 8-[3H]-cAMP substrate hydrolysis. More on the design: species or system Oryctolagus cuniculus. The following applies: read-out: I50. The gist of the method:
(§1)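 Beef heart or rabbit lung enzyme; 0.5 ml with 25 µmol Tris HCl pH 7.5, 5 µmol MgCl2, 20–200 µg protein, 80 pmol 8-[3H]cAMP, varying inhibitor levels. Times set by pilot runs. Heat stop, snake venom 5'-nucleotidase converts product to nucleoside, unreacted cyclic nucleotide bound to Dowex-1, nucleoside radioactivity counted. Nucleotidase interference checked with [14C]-5'-AMP.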

The nature of assay [2]: Inhibition of bovine heart PDE assessed as inhibition 8-[3H]-cAMP substrate hydrolysis. On the set-up: species or system Bos taurus. The following applies: read-out: I50. The gist of the method:
as §1

On to `Cc1nc(N)c2nc(Sc3ccc(Cl)cc3)n([C@@H]3O[C@@H]4COP(=O)(O)O[C@H]4[C@H]3O)c2n1`, for which the Ratio in the assay listed under Bos taurus worked out at 2.3. Moreover, the fold change (FC) in the assay listed under Oryctolagus cuniculus was 0.05. Moreover, the IC50 in assay [1] was found to be 33 µM; in assay [2], 5 µM.

Turning to `CCCCc1nc(N)c2nc(SCc3ccccc3)n([C@@H]3O[C@@H]4COP(=O)(O)O[C@H]4[C@H]3O)c2n1`, the Ratio in the assay listed under Bos taurus is 1.1. For the same molecule, the fold change (FC) in the assay filed under Oryctolagus cuniculus is less than 0.05. The IC50 was determined as 9.5 µM in assay [1] and 7.1 µM in assay [2].

As to `Cc1nc(N)c2nc(Br)n([C@@H]3O[C@@H]4COP(=O)(O)O[C@H]4[C@H]3O)c2n1`, the Ratio in the assay filed under Bos taurus is 3.4. For the same molecule, the fold change (FC) in the assay filed under Oryctolagus cuniculus was 0.15. Further, the IC50 in assay [1] came out at 25 µM; in assay [2], 30 µM.

Consider `Nc1ncnc2c1nc(Br)n2[C@@H]1O[C@@H]2COP(=O)(O)O[C@H]2[C@H]1O`, for which, in the assay listed under Bos taurus, the Ratio came out at 2.9. In the assay filed under Oryctolagus cuniculus, the fold change (FC) was less than 0.05. Moreover, the IC50 in assay [1] was found to be 40 µM.

Take `Cc1nc(N)c2ncn([C@@H]3O[C@@H]4COP(=O)(O)O[C@H]4[C@H]3O)c2n1`: the Ratio in the assay filed under Bos taurus was determined as 0.16. Also, the fold change (FC) in the assay listed under Oryctolagus cuniculus came out at 0.83. Further, the IC50 in assay [1] was 1.6 µM; in assay [2], 1.1 µM.

For the molecule `[N-]=[N+]=Nc1nc2c(N)ncnc2n1[C@@H]1O[C@@H]2COP(=O)(O)O[C@H]2[C@H]1O`, the Ratio in the assay filed under Bos taurus was determined as 0.68. In addition, in the assay filed under Oryctolagus cuniculus, the fold change (FC) was less than 0.05. For the same molecule, the IC50 in assay [1] was found to be 80 µM; in assay [2] it was 43 µM.

Consider `Nc1c2ncn([C@@H]3O[C@@H]4COP(=O)(O)O[C@H]4[C@H]3O)c2nc[n+]1[O-]`, for which, in the assay listed under Bos taurus, the Ratio was 0.45. Also, in the assay listed under Oryctolagus cuniculus, the fold change (FC) was 0.33. Also, the IC50 came out at 35 µM in assay [1] and 50 µM in assay [2].

Turning to `Cc1nc(N)c2nc(SCc3ccccc3)n([C@@H]3O[C@@H]4COP(=O)(O)O[C@H]4[C@H]3O)c2n1`, the Ratio in the assay filed under Bos taurus came out at 0.95. In addition, the fold change (FC) in the assay filed under Oryctolagus cuniculus was found to be 0.05. The figures for the IC50 in assay [1] and in assay [2] were 9.5 µM and 4.3 µM, respectively.

In the case of `Nc1c2nc(Br)n([C@@H]3O[C@@H]4COP(=O)(O)O[C@H]4[C@H]3O)c2nc[n+]1[O-]`, the Ratio in the assay filed under Bos taurus was determined as 0.15. Moreover, the fold change (FC) in the assay filed under Oryctolagus cuniculus was less than 0.05. Also, the IC50 in assay [1] came out at 400 µM; in assay [2] it was 59 µM.

On to `Nc1ncnc2c1nc(Sc1ccc(Cl)cc1)n2[C@@H]1O[C@@H]2COP(=O)(O)O[C@H]2[C@H]1O`, for which, in the assay listed under Bos taurus, the Ratio was 18. The fold change (FC) in the assay listed under Oryctolagus cuniculus is less than 0.05. Further, in assay [1], the IC50 stood at 200 µM.

As to `Cn1cnc2c(ncn2[C@@H]2O[C@@H]3COP(=O)(O)O[C@H]3[C@H]2O)c1=N`, the Ratio in the assay filed under Bos taurus amounted to 0.012. In addition, the fold change (FC) in the assay listed under Oryctolagus cuniculus turned out to be 0.16. For the same molecule, the IC50 in assay [1] was 65 µM; in assay [2], 80 µM.

For the molecule `CCCCc1nc(N)c2nc(Sc3ccc(Cl)cc3)n([C@@H]3O[C@@H]4COP(=O)(O)O[C@H]4[C@H]3O)c2n1`, the Ratio in the assay filed under Bos taurus stood at 2.2. In the assay listed under Oryctolagus cuniculus, the fold change (FC) is less than 0.05. Besides, the IC50 is 11 µM in assay [1] and 5 µM in assay [2].

Take `Cc1nc(N)c2nc(N=[N+]=[N-])n([C@@H]3O[C@@H]4COP(=O)(O)O[C@H]4[C@H]3O)c2n1`: the Ratio in the assay filed under Bos taurus worked out at 0.45. The fold change (FC) in the assay filed under Oryctolagus cuniculus stood at 0.16. Besides, the figures for the IC50 in assay [1] and in assay [2] were 67 µM and 50 µM, respectively.

For the molecule `Nc1ncnc2c1nc(SCc1ccccc1)n2[C@@H]1O[C@@H]2COP(=O)(O)O[C@H]2[C@H]1O`, the Ratio in the assay listed under Bos taurus was 2.1. Besides, the fold change (FC) in the assay filed under Oryctolagus cuniculus was less than 0.05. Also, the IC50 came to 53 µM in assay [1] and 17 µM in assay [2].

Turning to `Cn1cnc2c(nc(SCc3ccccc3)n2[C@@H]2O[C@@H]3COP(=O)(O)O[C@H]3[C@H]2O)c1=N`, the Ratio in the assay listed under Bos taurus turned out to be 1.3. The IC50 in assay [1] was found to be 61 µM; in assay [2], 67 µM.

`CCCCc1nc(N)c2ncn([C@@H]3O[C@@H]4COP(=O)(O)O[C@H]4[C@H]3O)c2n1`: the Ratio in the assay filed under Bos taurus stood at 0.46. Besides, the fold change (FC) in the assay filed under Oryctolagus cuniculus stood at 0.64. Besides, the IC50 worked out at 3 µM in assay [1] and 10 µM in assay [2].

For `CCCCc1nc(N)c2nc(Br)n([C@@H]3O[C@@H]4COP(=O)(O)O[C@H]4[C@H]3O)c2n1`, the Ratio in the assay filed under Bos taurus came out at 0.66. For the same molecule, the fold change (FC) in the assay filed under Oryctolagus cuniculus was less than 0.05. The IC50 in assay [1] worked out at 17 µM; in assay [2], 11 µM.

The values above are taken from ChEMBL document CHEMBL3272006, “Synthesis of some 1, 8- and 2, 8-disubstituted derivatives of adenosine cyclic 3', 5'-phosphate and their interaction with some enzymes of cAMP metabolism” (J Med Chem, 1976).
